ChEMBL document CHEMBL1153100, “Synthesis and in vivo evaluation of 3-substituted gababutins” (Bioorg Med Chem Lett, 2010)
pIC50: −log10 of the molar value. Active and inactive are the calls of the source. No cut-off for these calls is given here.

How the values were obtained:
[1] = biological target: Voltage-dependent calcium channel alpha2delta subunit (Sus scrofa, UniProt O77773); assay: Displacement of [3H]gabapentin from calcium channel alpha2delta in pig cerebral cortex membrane after 30 mins; type: cell membranes
Rattus norvegicus [2] = assay: Analgesic activity in po dosed rat assessed as increase in number shocks received for 10 mins; type: functional; details: read-out: MED
Procedure, shortened: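 Vogel conflict model: rats were dosed orally at different doses, then placed in a cage with a drinking tube that delivered a shock at each drink. The mean number of shocks per rat was counted over 10 min. The minimum effective dose was taken from significance versus vehicle (P <0.05).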

Rattus norvegicus [3] = assay: Antihyperalgesic effect in carrageenan-induced rat inflammatory pain model assessed as reversal of hyperalgesia at 30 mg/kg, po; type: functional, organism-based; set-up: dose 30 mg/kg
Procedure, shortened: (§1)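 Rats received intraplantar carrageenan in the paw, and thermal hyperalgesia was allowed to form over 2 h, to a paw-withdrawal latency of 2.5 s. Test compound was then given orally. Reversal of hyperalgesia was read as the time to paw withdrawal.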

Rattus norvegicus [4] = assay: Antihyperalgesic effect in carrageenan-induced intrathecal dosed rat inflammatory pain model assessed as reversal of hyperalgesia; type: functional, organism-based
Rattus norvegicus [5] = assay: Antihyperalgesic effect in carrageenan-induced rat inflammatory pain model assessed as reversal of hyperalgesia at 1 to 30 mg/kg, po; type: functional, organism-based; procedure, shortened: as §1

Sequence of Voltage-dependent calcium channel alpha2delta subunit (O77773 whole entry): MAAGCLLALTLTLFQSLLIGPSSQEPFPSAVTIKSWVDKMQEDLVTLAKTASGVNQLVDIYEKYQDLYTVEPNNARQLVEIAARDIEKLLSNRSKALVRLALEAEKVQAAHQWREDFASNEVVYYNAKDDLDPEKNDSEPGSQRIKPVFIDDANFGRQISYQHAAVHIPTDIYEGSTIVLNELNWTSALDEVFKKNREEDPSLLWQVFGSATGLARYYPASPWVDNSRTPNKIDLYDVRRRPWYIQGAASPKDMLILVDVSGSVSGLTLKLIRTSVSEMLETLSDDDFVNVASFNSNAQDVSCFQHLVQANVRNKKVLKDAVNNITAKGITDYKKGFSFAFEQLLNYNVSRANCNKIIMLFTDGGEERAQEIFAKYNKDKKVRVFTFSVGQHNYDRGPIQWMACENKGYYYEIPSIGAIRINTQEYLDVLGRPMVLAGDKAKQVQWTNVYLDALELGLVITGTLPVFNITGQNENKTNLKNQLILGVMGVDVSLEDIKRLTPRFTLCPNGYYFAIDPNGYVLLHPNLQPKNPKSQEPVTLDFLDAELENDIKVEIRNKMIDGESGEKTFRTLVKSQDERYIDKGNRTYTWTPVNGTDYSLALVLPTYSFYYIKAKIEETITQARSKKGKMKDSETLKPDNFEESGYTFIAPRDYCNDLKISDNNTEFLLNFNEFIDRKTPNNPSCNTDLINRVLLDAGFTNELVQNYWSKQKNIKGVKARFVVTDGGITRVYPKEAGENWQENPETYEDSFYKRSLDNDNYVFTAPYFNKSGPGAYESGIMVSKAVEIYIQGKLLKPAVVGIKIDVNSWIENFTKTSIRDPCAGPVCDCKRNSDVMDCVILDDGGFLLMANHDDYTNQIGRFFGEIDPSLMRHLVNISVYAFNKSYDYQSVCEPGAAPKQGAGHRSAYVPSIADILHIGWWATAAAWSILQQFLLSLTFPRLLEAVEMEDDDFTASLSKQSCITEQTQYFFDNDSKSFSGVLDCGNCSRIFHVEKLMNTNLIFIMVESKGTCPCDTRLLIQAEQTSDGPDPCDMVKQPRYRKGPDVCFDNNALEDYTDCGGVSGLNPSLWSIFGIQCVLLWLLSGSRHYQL

Row | SMILES | pIC50 [1] | also measured
1 | CC[C@@H]1CCC(CN)(CC(=O)O)C1 (stereo not given in full) | 7.28 | –
2 | C[C@@H]1CCC(CN)(CC(=O)O)C1 (stereo not given in full) | 7.06 | –
3 | CC[C@H]1CCC(CN)(CC(=O)O)C1 (stereo not given in full) | 6.15 | –
4 | CC1(C)CCC(CN)(CC(=O)O)C1 (stereo not given) | 5.50 | –
5 | C[C@@H]1CC[C@@](CN)(CC(=O)O)C1 | 7.15 | minimal effective dose (Rattus norvegicus [2]): 30 mg/kg; Activity (Rattus norvegicus [3]): Active
6 | C[C@@H]1CC[C@](CN)(CC(=O)O)C1 | 7.52 | minimal effective dose (Rattus norvegicus [2]): 3 mg/kg; Activity (Rattus norvegicus [4]): Active; Activity (Rattus norvegicus [5]): inactive
7 | CCC[C@@H]1CCC(CN)(CC(=O)O)C1 (stereo not given in full) | 7.54 | –
8 | CC1CCC(CN)(CC(=O)O)C1 (mixture of isomers) | 7.09 | –
9 | CC(C)(C)C1CCC(CN)(CC(=O)O)C1 (mixture of isomers) | < 5.00 | –
10 | CCCC1CCC(CN)(CC(=O)O)C1 (mixture of isomers) | 7.16 | –
11 | CC(C)CC1CCC(CN)(CC(=O)O)C1 (mixture of isomers) | 6.12 | –
12 | CCC1CCC(CN)(CC(=O)O)C1 (mixture of isomers) | 7.26 | –
13 | CCCCC1CCC(CN)(CC(=O)O)C1 (mixture of isomers) | 6.16 | –
14 | NCC1(CC(=O)O)CCC(c2ccccc2)C1 (mixture of isomers) | 5.30 | –
15 | NCC1(CC(=O)O)CCC(Cc2ccccc2)C1 (mixture of isomers) | 5.03 | –
16 | NCC1(CC(=O)O)CCC(CCc2ccccc2)C1 (mixture of isomers) | 5.21 | –
17 | CCC[C@H]1CCC(CN)(CC(=O)O)C1 (single isomer, unassigned) | 5.92 | –
18 | C[C@H]1CCC(CN)(CC(=O)O)C1 (single isomer, unassigned) | 5.89 | –
19 | NCC1(CC(=O)O)CCCC1 [GABABUTIN] | 6.38 | –
20 | CC(C)C[C@H](CN)CC(=O)O [PREGABALIN] | – | minimal effective dose (Rattus norvegicus [2]): 10 mg/kg
